Screening data: PubChem BioAssay, several laboratories
Rows were chosen to be rich in hits. Some 3.8% of all compounds tested hit in one or more screens of this group.
MPTP inh: permeability transition pore inhibition | 1.4% of 360,000 active | inhibition, % at 10 µM | isolated mouse mitochondria, Ca2+ swelling absorbance, 30 min | AID 602449;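 active means inhibition of 50% or more, scaled per plate between neutral and stimulator controls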;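 further: 0% = DMSO wells given calcium and 100% = 1 mM EGTA wells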
OX1R antag-1: human HCRTR1 antagonism; O43613; CHO/OX1R cells, Fluo-8 calcium fluorescence, orexin A; AID 434989; 0.43% of 330,000 active; inhibition, % at 5 µM;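 active means inhibition above its plate's threshold, mean inhibition of all tested compounds on the plate plus 3 SD, cut at about 37% in these data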;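 further: 0% = orexin A challenge wells and 100% = SB-334867-A antagonist wells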
OX1R antag-2: blocks the human orexin 1 receptor; O43613; OX1R-expressing cells, FRET antagonist read-out; AID 485270; 1.8% of 330,000 active; inhibition, % at 6.6 µM; in the data active means inhibition mostly above about 38%, no sharp cut-off; inactive means mostly below about 40%;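 further: 0% = agonist challenge alone and 100% = reference antagonist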
GPR7 antag: blocks human GPR7 receptor signaling; inhibition, % at 4.4 µM; 1.1% of 290,000 active; GPR7-expressing cells, fluorescence antagonist assay; in the data active means inhibition above about 16%, passing the limit was not always enough;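 further: cells stimulated with the agonist NPW; 0% = agonist with vehicle and 100% = vehicle without agonist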
Target sequence (P48145 whole entry, looked up): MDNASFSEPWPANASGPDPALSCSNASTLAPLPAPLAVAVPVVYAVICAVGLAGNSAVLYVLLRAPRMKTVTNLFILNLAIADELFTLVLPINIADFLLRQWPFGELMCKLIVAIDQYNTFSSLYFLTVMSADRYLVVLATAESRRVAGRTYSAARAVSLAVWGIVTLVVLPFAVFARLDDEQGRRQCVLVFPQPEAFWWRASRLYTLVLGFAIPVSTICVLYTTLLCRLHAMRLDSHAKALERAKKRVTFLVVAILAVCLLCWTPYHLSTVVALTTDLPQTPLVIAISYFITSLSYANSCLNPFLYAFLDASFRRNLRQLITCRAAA
CHO parental Ca: signal in parental CHO cells, OX1R antagonist counter-screen; inhibition, % at 5.6 µM; parental CHO-K1, ATP-induced calcium, Fluo-8 fluorescence; 0.63% of 330,000 active;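 active means inhibition above that plate's mean sample inhibition plus 3 SD, cut at about 26% in these data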;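 further: 0% = ATP-challenged DMSO wells and 100% = DMSO wells without ATP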
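Material – parental CHO cells · Reagent – ATP stimulus · Compound – single nominal dose of 5.6 µM per compound · Detection – Fluo-8 fluorescence · Read-out basis – percent inhibition of calcium signal · Controls – ATP-challenged DMSO wells low, unchallenged DMSO wells high · Repeats – no replicates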
GPR7 antag cf: human GPR7 antagonism, confirmation assay | shares compounds with GPR7 antag | GPR7-expressing cells, calcium fluorescence antagonist mode | inhibition, % at 4.4 µM | 52% of 2,400 active; in the data active means inhibition above about 24%;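 further: stimulated with the GPR7 agonist NPW; 0% = agonist plus vehicle and 100% = vehicle alone without agonist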
MCHR1 antag: MCHR1 (human) antagonism in GPR7 counter-screen; shares compounds with GPR7 antag; MCHR1-expressing cells, fluorescence antagonist assay; inhibition, % at 4.4 µM; 62% of 2,400 active; AID 2148; in the data active means inhibition above about 22%;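 further: 0% = vehicle with agonist and 100% = vehicle without agonist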
Numbers without * were called inactive.

For CC1CCCCC1NC(=O)CN1C(=O)CSc2cc(S(=O)(=O)N3CCCCCC3)ccc21 (configuration not stated) the results were MPTP inh -2, OX1R antag-1 -15, OX1R antag-2 9, GPR7 antag 28*, CHO parental Ca -18, GPR7 antag cf 23 and MCHR1 antag 18.
`CN(C)CCCNc1nc2sc3c(c2c(=O)n1CCc1ccccc1)CCCCC3` gave MPTP inh -3, OX1R antag-1 -10, OX1R antag-2 7, GPR7 antag 29*, CHO parental Ca 11, GPR7 antag cf 51* and MCHR1 antag 65*.
CN(C)CC#Cc1cncc(C(=O)NNC(=O)Nc2ccc(Cl)cc2)c1 was read as MPTP inh 4, OX1R antag-1 -8, OX1R antag-2 13, GPR7 antag -11 and CHO parental Ca -14.
For Cc1ccc(C)c(N2CCN(CCCNC(=O)Cn3cccc3C(=O)c3ccccc3C)CC2)c1 the results were MPTP inh 16, OX1R antag-1 -12, OX1R antag-2 0, GPR7 antag 28*, CHO parental Ca -3, GPR7 antag cf 36* and MCHR1 antag 65*.
Screening O=C(CSc1nnc(CNC(=O)c2ccccc2)o1)NCCc1ccccc1 returned MPTP inh 0, OX1R antag-1 3, OX1R antag-2 33, GPR7 antag -3 and CHO parental Ca 10.
For CCCCn1nnnc1C(c1ccccc1)N1CCN(c2cccc(C(F)(F)F)n2)CC1 (configuration not stated) the results were MPTP inh 2.
For CCOc1cc(S(=O)(=O)N2CCCCC2)ccc1Cl the results were MPTP inh 2, OX1R antag-1 -31, OX1R antag-2 15, GPR7 antag 25*, CHO parental Ca -24, GPR7 antag cf -8 and MCHR1 antag 28*.
Screening Fc1cccc2sc(Nc3nc4cc5c(cc4s3)OCCO5)nc12 returned MPTP inh 5, OX1R antag-1 25, OX1R antag-2 48, GPR7 antag -14 and CHO parental Ca -13.
For CC(C)OCCCn1c(=NC(=O)c2cccs2)c(C#N)cc2c(=O)n3ccccc3nc21 the results were MPTP inh 1, OX1R antag-1 -16, OX1R antag-2 28, GPR7 antag -2 and CHO parental Ca -17.
Screening CC(=O)c1ccc(N2CCN(c3ncccn3)CC2)c([N+](=O)[O-])c1 returned MPTP inh 1, OX1R antag-1 3, OX1R antag-2 30, GPR7 antag 35*, CHO parental Ca 10, GPR7 antag cf 13 and MCHR1 antag 18.
For NCC(c1ccccc1Cl)c1c[nH]c2ccccc12 (configuration not stated) the results were MPTP inh 1, OX1R antag-1 -12, OX1R antag-2 11, GPR7 antag 25 and CHO parental Ca -6.
Screening COc1ccc(C2CCCN2CC(O)COc2ccccc2C(C)C)cc1 (configuration not stated) returned MPTP inh 3, OX1R antag-1 -20, OX1R antag-2 14, GPR7 antag 24*, CHO parental Ca -20, GPR7 antag cf 33* and MCHR1 antag 41*.
COc1ccccc1NS(=O)(=O)c1ccc(C)c(NS(=O)(=O)c2cc(NC(C)=O)ccc2OC)c1 was read as MPTP inh 0.
Brc1cc2c(cc1/C=N/Nc1nc(N3CCCCC3)nc(N3CCCCC3)n1)OCO2 was read as GPR7 antag 25*, GPR7 antag cf -28 and MCHR1 antag -4.
For O=C(CNC(=O)c1ccco1)Nc1ccc(Cl)cc1 the results were MPTP inh 0, OX1R antag-1 4, OX1R antag-2 4, GPR7 antag -2 and CHO parental Ca -3.
Screening CC(=O)c1ccc(N2CCN(C(=O)Cc3ccccc3)CC2)c(F)c1 returned MPTP inh 2, OX1R antag-1 -28, OX1R antag-2 6, GPR7 antag 45*, CHO parental Ca 14, GPR7 antag cf 10 and MCHR1 antag 8.
`CCn1cc(Cl)c(C(=O)Nc2nccs2)n1` gave MPTP inh -2 and GPR7 antag -8.
CCN1C[C@@H]2[C@@H]3C(=O)N(Cc4ccccc4)C(=O)[C@@H]3[C@](C)(C1=O)N2C(=O)c1ccc(Cl)cc1 was read as MPTP inh 1.
